Laboratory results: ChEMBL document CHEMBL1123550, “Synthesis and biological activity of benzothiazolo[3,2-a]quinolone antibacterial agents” (1986)
Converted amounts (≈) assume the structure as drawn.

Columns and labels:
Streptococcus pyogenes = assay: The compound was tested in vitro for antibiotic activity against Streptococcus pyogenes 930
Acinetobacter = assay: Compound was tested in vitro for antibiotic activity against the bacteria Acinetobacter sp. CMX669; type: functional
Outline: (§1)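 Overnight cultures were grown in brain-heart infusion broth at 36 °C. The compound was diluted twofold in brain-heart infusion agar over a range of 200 to 0.005 µg/mL (final). Each plate received about 10⁴ organisms and was incubated at 36 °C for 18 h. The MIC was taken as the lowest concentration giving no visible growth.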

Escherichia coli = assay: Compound was tested in vitro for antibiotic activity against the bacteria Escherichia coli juhl; type: functional
Outline: as §1

Klebsiella aerogenes = assay: Compound was tested in vitro for antibiotic activity against bacteria Enterobacter aerogenes ATCC 13048; type: functional
Outline: as §1

Klebsiella pneumoniae = assay: Compound was tested in vitro for antibiotic activity against the bacteria Klebsiella pneumoniae 8045; type: functional
Outline: as §1

Pseudomonas aeruginosa [1] = assay: Compound was tested in vitro for antibiotic activity against the bacteria Pseudomonas aeruginosa 5007; type: functional
Outline: as §1

Pseudomonas aeruginosa [2] = assay: Compound was tested in vitro for antibiotic activity against the bacteria Pseudomonas aeruginosa K799/WT; type: functional
Outline: as §1

[3] = tested on: Staphylococcus epidermidis; assay: The compound was tested in vitro for antibiotic activity against Staphylococcus epidermidis 3519; type: functional
Outline: as §1

Staphylococcus aureus [4] = assay: The compound was tested in vitro for antibiotic activity against Staphylococcus aureus 686B; type: functional
Outline: as §1

Staphylococcus aureus [5] = assay: The compound was tested in vitro for antibiotic activity against Staphylococcus aureus ATCC 6538P; type: functional
Outline: as §1

Enterococcus faecium = assay: The compound was tested in vitro for antibiotic activity against […] ATCC 8043; type: functional
Outline: as §1

| Structure (SMILES) | MIC (Streptococcus pyogenes) [µg/mL] | MIC (Acinetobacter) [µg/mL] | MIC (Escherichia coli) [µg/mL] | MIC (Klebsiella aerogenes) [µg/mL] | MIC (Klebsiella pneumoniae) [µg/mL] | MIC (Pseudomonas aeruginosa [1]) [µg/mL] | MIC (Pseudomonas aeruginosa [2]) [µg/mL] | MIC [3] [µg/mL] | MIC (Staphylococcus aureus [4]) [µg/mL] | MIC (Staphylococcus aureus [5]) [µg/mL] | MIC (Enterococcus faecium) [µg/mL] |
| --- | --- | --- | --- | --- | --- | --- | --- | --- | --- | --- | --- |
| CN1CCN(c2cc3c(cc2F)c(=O)c(C(=O)O)cn3-c2ccccc2)CC1 | 3.1 (≈ 8.13 µM) |  |  |  |  |  |  |  |  |  |  |
| CCC(=O)N1CCN(c2cc3c(cc2F)c(=O)c(C(=O)O)c2sc4ccccc4n23)CC1 | 3.1 (≈ 6.84 µM) | 0.1 (≈ 0.221 µM) | 6.2 (≈ 13.7 µM) | 12.5 (≈ 27.6 µM) | 1.56 (≈ 3.44 µM) | > 100 | > 100 | 0.39 (≈ 0.86 µM) | 0.39 (≈ 0.86 µM) | 0.39 (≈ 0.86 µM) | 6.2 (≈ 13.7 µM) |
| Cc1cccc(C)c1-n1cc(C(=O)O)c(=O)c2cc(F)c(N3CCN(C)CC3)cc21 | > 100 |  |  |  |  |  |  |  |  |  |  |
| CC(=O)N1CCN(c2cc3c(cc2F)c(=O)c(C(=O)O)c2sc4ccccc4n23)CC1 | 3.1 (≈ 7.05 µM) | 6.2 (≈ 14.1 µM) | 6.2 (≈ 14.1 µM) | > 100 | 1.56 (≈ 3.55 µM) | > 100 | > 100 | 0.39 (≈ 0.887 µM) | 0.2 (≈ 0.455 µM) | 0.2 (≈ 0.455 µM) | 6.2 (≈ 14.1 µM) |
| Cc1ccccc1-n1cc(C(=O)O)c(=O)c2cc(F)c(N3CCN(C)CC3)cc21 | 50 (≈ 126 µM) |  |  |  |  |  |  |  |  |  |  |
| CN1CCN(c2cc3c(cc2F)c(=O)c(C(=O)O)c2sc4ccccc4n23)CC1 | 1.56 (≈ 3.79 µM) | 0.39 (≈ 0.948 µM) | 0.78 (≈ 1.9 µM) | 1.56 (≈ 3.79 µM) | 0.39 (≈ 0.948 µM) | 6.2 (≈ 15.1 µM) | 6.2 (≈ 15.1 µM) | 0.78 (≈ 1.9 µM) | 0.39 (≈ 0.948 µM) | 0.39 (≈ 0.948 µM) | 1.56 (≈ 3.79 µM) |
| CCn1cc(C(=O)O)c(=O)c2cc(F)c(N3CCNCC3)cc21 [NORFLOXACIN] | 3.1 (≈ 9.71 µM) |  |  |  |  |  |  |  |  |  |  |
| O=C(O)c1c(=O)c2cc(F)c(N3CCNCC3)cc2n2c1sc1ccccc12 | 0.78 (≈ 1.96 µM) | 0.39 (≈ 0.981 µM) | 0.2 (≈ 0.503 µM) | 0.78 (≈ 1.96 µM) | 0.2 (≈ 0.503 µM) | 1.56 (≈ 3.93 µM) | 1.56 (≈ 3.93 µM) | 0.39 (≈ 0.981 µM) | 0.39 (≈ 0.981 µM) | 0.39 (≈ 0.981 µM) | 0.78 (≈ 1.96 µM) |
| O=C(O)c1cn(-c2ccccc2)c2cc(N3CCNCC3)c(F)cc2c1=O | 1.56 (≈ 4.25 µM) |  |  |  |  |  |  | 0.78 (≈ 2.12 µM) |  |  |  |
